Source: PubChem
HDAC3 inhib = inhibitors of human histone deacetylase 3 | O15379 | recombinant HDAC3, fluorogenic peptide/trypsin coupled, fluorescence | inhibition, % at 8.3 µM | 0.15% of 320,000 active; in the data active = inhibition above about 26%, passing the limit was not always enough; inconclusive = no clear call, values can overlap the other calls
Target sequence (O15379 whole entry, looked up): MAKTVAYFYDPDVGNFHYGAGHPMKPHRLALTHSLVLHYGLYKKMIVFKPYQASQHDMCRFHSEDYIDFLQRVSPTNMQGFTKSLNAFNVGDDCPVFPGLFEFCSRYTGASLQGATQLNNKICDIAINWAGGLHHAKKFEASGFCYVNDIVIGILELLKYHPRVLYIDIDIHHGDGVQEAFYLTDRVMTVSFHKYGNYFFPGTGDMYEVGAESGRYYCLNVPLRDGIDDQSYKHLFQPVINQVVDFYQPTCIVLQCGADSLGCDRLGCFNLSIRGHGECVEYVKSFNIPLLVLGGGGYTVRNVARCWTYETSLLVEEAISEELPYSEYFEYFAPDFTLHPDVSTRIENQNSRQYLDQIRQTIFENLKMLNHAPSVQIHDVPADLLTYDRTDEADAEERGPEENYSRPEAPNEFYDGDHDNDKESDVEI
ALR inh = inhibitors of human sulfhydryl oxidase ALR. P55789. 3.8% of 290,000 active. inhibition, % (no concentration beside the values). purified ALR, DTT oxidation, H2O2 HRP-luminol luminescence;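 active = mean replicate inhibition above about 79%, with every replicate also reaching it, limit read from the data; inconclusive = only one of the two criteria met; inactive = mean below limit and not every replicate reaching it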
Target sequence (P55789 whole entry, looked up): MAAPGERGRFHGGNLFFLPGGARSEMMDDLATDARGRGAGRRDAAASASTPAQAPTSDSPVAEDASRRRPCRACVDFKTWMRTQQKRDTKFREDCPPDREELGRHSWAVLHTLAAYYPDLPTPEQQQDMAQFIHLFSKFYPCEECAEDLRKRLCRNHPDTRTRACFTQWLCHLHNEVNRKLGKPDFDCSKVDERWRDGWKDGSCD
Rtt109 HAT inh = blocks Candida albicans Rtt109/Vps75 acetyltransferase activity; purified Rtt109/Vps75, ThioGlo CoA-SH fluorescence, 4 h; inhibition, % at 34.9 µM; 0.16% of 330,000 active; AID 540336;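 active = inhibition of at least 50% in every replicate; inconclusive = best replicate reaches 50% inhibition but some replicates fall short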
M18AAP inhibitor = blocks P. falciparum M18 aspartyl aminopeptidase; recombinant PfM18AAP, H-Glu-NHMec fluorogenic cleavage; inhibition, % at 7.35 µM; 1.2% of 290,000 active; AID 1822;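 active = inhibition above the campaign mean inhibition over all tested compounds plus 3 SD, cut at about 28% in these data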;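 also: 0% = plate median of test compound wells and 100% = 2 mM ZnCl2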
UCH37 DUB inh = blocks the human deubiquitinase UCH37. Q9Y5K5. inhibition, % (concentration not given with the values). purified proteasome/UCH37, Ub-AMC cleavage fluorescence. 0.33% of 330,000 active;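 active = mean inhibition over replicate wells above about 20%, limit read from the data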;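 also: 0% = compound-free wells with enzyme and 100% = wells lacking proteasome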
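Schedule: 30 min plus 25 min, room temperature / Material: human UCH37 within purified proteasomes / Technique: AMC fluorescence intensity at 355/460 nm / Buffer or medium: pH 7.4 Tris-HCl (50 mM) with ovalbumin, ATP-MgCl2, DTT / Controls: wells without proteasome as full block, compound-free enzyme plus substrate as uninhibited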
FAS TE block = FAS thioesterase (human) inhibition | recombinant FAS-TE, OMFH fluorogenic substrate, fluorescence endpoint | AID 602261 | 0.67% of 360,000 active | inhibition, % at 15 µM;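 active = compounds whose normalised, plate-corrected inhibition of enzyme fluorescence in the single-dose primary screen is 50% or more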;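 also: 0% = DMSO with enzyme and 100% = substrate without enzyme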
The depositor's hits bear a star; ? = inconclusive; / = not tested or not shown. This is a sample that favours compounds with a hit; in the whole collection about 4.6% have one here.

SMILES	HDAC3 inhib	ALR inh	Rtt109 HAT inh	M18AAP inhibitor	UCH37 DUB inh	FAS TE block
Cc1[nH][nH]c(=O)c1C(c1ccc(-c2ccc(Cl)cc2Cl)o1)c1c(C)[nH][nH]c1=O	/	/	/	2.0	/	/
CN(C(=S)Nc1ccc(SC(F)F)cc1)c1ccc(O)cc1	9.3	81.1*	-10.7	22.4	1.7	-0.7
CCOC(=O)/C(=C/C=C1\Sc2cc(OCC)c(OCC)cc2N1CC)C(C)=O	1.8	91.6*	-5.1	14.6	7.3	-164.1
Cc1ccccc1NS(=O)(=O)c1cccc(C(=O)Nc2cccc(C(=O)O)c2)c1	-4.2	3.4	-9.0	-10.4	5.6	-4.6
Cn1c(-c2ccc(F)cc2)cnc1NCc1ccc(F)cc1	0.5	91.3*	4.7	-10.9	4.8	-8.6
Oc1ccc(/C=N/N2CCCCC2)c(O)c1	-0.9	97.7*	12.4	12.4	/	-2.7
CC(=O)Nc1ccc(Nc2nc3ccccc3nc2NS(=O)(=O)c2ccccc2)cc1	-4.1	98.5*	5.6	-4.9	6.9	-3.4
O=C(NN=Cc1cccn1-c1ccc([N+](=O)[O-])cc1)C(O)c1ccccc1 (stereo unspecified)	/	/	/	/	11.1	/
COc1cc(/C=N/NC(=O)c2cccc(N3CCCC3=O)c2)ccc1O	5.7	99.5*	2.7	5.6	/	-2.2
COc1ccc(N2CCN(C(=O)CCC(=O)N3Cc4ccccc4Oc4ncccc43)CC2)cc1	2.3	90.2*	6.2	15.7	-1.2	1.9
C[C@@]12C(=O)N(c3ccccc3)C(=O)N1[C@@H]1c3ccccc3OC[C@@H]1[C@H]2c1ccccc1	9.2	7.0	2.9	/	2.0	32.4
CC(CC(=O)NC(C)(C)C)=NNC(N)=S	/	/	/	/	-1.2	/
S=c1[nH]cc(-c2ccccc2)n1-c1ccccc1Cl	-1.5	90.2*	-9.2	12.2	2.3	-12.1
CCOc1ccc(/C(O)=C/C(=O)C(=O)Nc2ccc(S(=O)(=O)NC(C)=O)cc2)cc1	5.0	98.0*	1.5	-4.2	12.9	-10.8
COc1ccccc1C(=O)Oc1ccccc1C(=O)Nc1ccccc1	1.1	10.0	/	2.0	0.2	-4.2
COC(=O)c1c(NC(=O)CCc2ccc(C)o2)sc(C)c1C	15.8	97.1*	-3.0	-32.8	-2.8	12.9
COCCn1c(SCC(=O)c2ccc(Cl)cc2)nnc1C(C)C	3.6	91.0*	-10.0	-0.7	1.0	-3.0
CCN1C(=O)/C(=C\c2ccc(F)cc2)N=C1SCC(=O)NCc1ccco1	-1.9	95.3*	2.5	-3.9	1.6	-6.5
CCOC(=O)C(C#N)=NNc1cc(Cl)ccc1OC	/	/	/	/	-1.8	/
O=C(Nc1ccc2c(c1)OCCO2)N1CCN(c2ccccc2)CC1	-0.8	90.5*	4.0	1.9	0.2	-3.5
CC(=O)c1ccc2c(c1)N(CCCN(C)C)c1ccccc1S2	/	/	1.0	/	/	3.0
COC(=O)c1ccc(C2Nc3ccccc3NC3=C2C(=O)CC(C)(C)C3)cc1 (stereo unspecified)	-7.7	97.0*	2.5	3.8	6.5	-1.7
CCC(C(=O)O/N=C(\N)c1ccccc1)c1ccccc1 (stereo unspecified)	-1.5	-5.7	-10.9	6.2	2.4	1.3
CCCNC(=O)C(Cc1cccc(Cl)c1)NC(=O)c1ccc(C#N)cc1 (stereo unspecified)	5.5	2.3	-1.8	/	26.9*	14.9
CCN(CC)c1ccc(NC(=O)C2CC3CCC2C3)cc1 (stereo unspecified)	-4.6	99.0*	3.4	15.0	-3.3	-5.6
SMILES	HDAC3 inhib	ALR inh	Rtt109 HAT inh	M18AAP inhibitor	UCH37 DUB inh	FAS TE block
Cc1c(C(=O)OCC(=O)Nc2c(C)n(C)n(-c3ccccc3)c2=O)oc2ccccc12	0.0	99.3*	0.4	0.4	1.1	9.0
C=CCNC(=O)CC1Nc2c3ccccc3nc(=S)n2C1=O (stereo unspecified)	-1.4	94.9*	2.3	0.5	0.0	-3.5
O=c1oc(-c2ccc(F)cc2)nc2ccsc12	-2.0	83.5*	-9.1	-4.1	2.2	19.9
COC(=O)c1nn(-c2ccccc2)c(Sc2ccc(C)cc2)c1C=NO	/	/	/	/	-3.1	/
CCN(CC)c1ccc(NC(=O)CN2CCN(CC(=O)Nc3ccc(F)cc3)CC2)cc1	0.9	98.5*	-8.8	4.6	1.1	3.5
Cc1cccc(C(=O)N2CCCC(Nc3ccc(F)c(F)c3)C2)n1 (stereo unspecified)	13.2	45.3	5.6	10.8	1.3	-3.8
CCOC(=O)C1C(=O)C=C(c2cccs2)CC1c1ccccc1C (stereo unspecified)	2.7	/	-2.0	4.0	0.6	19.2
O=C1C2C3CCCC3=C3CCCC3C2C(=O)N1c1cccc(Cl)c1 (stereo unspecified)	0.3	3.8	-3.1	1.1	18.7	9.4
Nc1ccc(Nc2ccccc2)c(S(=O)(=O)O)c1	-24.9	/	17.0	10.8	/	-4.9
COc1cc(C=NNc2nc(C)cc(=O)[nH]2)ccc1OC(=O)c1cccnc1	/	/	/	/	4.3	/
Cc1cc(Nc2ccccc2)n(-c2cccc(Cl)c2)n1	0.1	99.3*	3.0	-5.2	1.3	8.0
Cc1cc(C(=O)NNC(=S)Nc2ccccc2)nn1C	-1.3	47.6	-3.4	19.5	2.6	-3.7
COc1ccc(NC2CCCN(C(=O)CN3CCOC3=O)C2)cc1 (stereo unspecified)	6.7	98.3*	-1.2	10.2	-3.4	-6.8
CC(=O)Nc1cccc(C(C)=NNC(=O)c2ccc(O)cc2)c1	/	/	/	/	1.7	/
O=C(CNS(=O)(=O)c1ccccc1F)Nc1ccc(N2CCOCC2)cc1	-1.9	94.4*	-4.9	-5.9	5.5	-8.7
Oc1c(Br)cc(Br)cc1CNc1ccc(F)cc1	5.8	97.6*	10.4	11.2	-0.2	25.9
CCOc1cc(/C=N/NC(=O)c2cccs2)cc([N+](=O)[O-])c1O	/	/	1.3	10.3	/	-0.2
COc1ccc(C2c3c(ccc4ccccc34)Oc3ncn4nc(CON=Cc5ccccc5)nc4c32)cc1 (stereo unspecified)	/	/	/	/	1.9	/
O=C(Oc1ccc2c(-c3ccccc3)cc(=O)oc2c1)c1cccs1	0.7	-9.9	-5.7	1.8	4.6	21.4
COCCNc1nc(-c2ccc(OC)cc2)c(-c2ccc(OC)cc2)s1	11.4	94.2*	11.9	-4.5	-3.8	19.6
c1ccc2c(CNc3ccc(CNc4ncn[nH]4)cc3)cccc2c1	-4.6	3.5	-2.9	17.0	-1.3	-36.6
COc1cc(/C=C2\C(=O)NN(c3ccccc3)C2=O)cc([N+](=O)[O-])c1O	11.7	98.0*	7.9	8.5	20.9*	-3.1
CN(C)c1ccc(NC(=O)C(=O)C2C(=O)Nc3ccccc32)cc1 (stereo unspecified)	-2.5	57.6	-8.3	11.4	7.6	-7.3
COc1cccc(C(=O)Nc2nc(-c3ccc4c(c3)OCO4)cs2)c1	1.8	50.5	-2.9	1.5	-2.7	29.3
CCOc1ccc(NC(=O)CSc2nnc(C)n2CC)cc1	-7.1	-6.6	-1.2	-2.0	3.4	-1.5
Cc1ccc(S(=O)(=O)N(CC(=O)N/N=C/c2ccco2)c2cc(Cl)cc(Cl)c2)cc1	12.9	0.4	-0.4	2.5	/	39.8
O=S(=O)(N=C(c1ccccc1)N1CCOCC1)c1ccc(Cl)cc1	/	/	/	/	1.7	/
